Calls of active or inactive are those of the source. The rule behind the calls is not given here.
Target: Telomerase reverse transcriptase (Homo sapiens, UniProt O14746)
Assay: Inhibition of telomerase activity from human A2780 cells
Type: functional, cell-based
Settings: not given
Method in brief: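 TRAP assay with A2780 protein extract, Bradford-quantified. ACX primer (1 µM) and Taq added, 33 PCR cycles. Products on 10% PAGE with SYBR Green I, quantified by gel scanning against a no-protein or heat-inactivated control. Result reported as telEC50.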

Sequence of Telomerase reverse transcriptase (O14746 whole entry): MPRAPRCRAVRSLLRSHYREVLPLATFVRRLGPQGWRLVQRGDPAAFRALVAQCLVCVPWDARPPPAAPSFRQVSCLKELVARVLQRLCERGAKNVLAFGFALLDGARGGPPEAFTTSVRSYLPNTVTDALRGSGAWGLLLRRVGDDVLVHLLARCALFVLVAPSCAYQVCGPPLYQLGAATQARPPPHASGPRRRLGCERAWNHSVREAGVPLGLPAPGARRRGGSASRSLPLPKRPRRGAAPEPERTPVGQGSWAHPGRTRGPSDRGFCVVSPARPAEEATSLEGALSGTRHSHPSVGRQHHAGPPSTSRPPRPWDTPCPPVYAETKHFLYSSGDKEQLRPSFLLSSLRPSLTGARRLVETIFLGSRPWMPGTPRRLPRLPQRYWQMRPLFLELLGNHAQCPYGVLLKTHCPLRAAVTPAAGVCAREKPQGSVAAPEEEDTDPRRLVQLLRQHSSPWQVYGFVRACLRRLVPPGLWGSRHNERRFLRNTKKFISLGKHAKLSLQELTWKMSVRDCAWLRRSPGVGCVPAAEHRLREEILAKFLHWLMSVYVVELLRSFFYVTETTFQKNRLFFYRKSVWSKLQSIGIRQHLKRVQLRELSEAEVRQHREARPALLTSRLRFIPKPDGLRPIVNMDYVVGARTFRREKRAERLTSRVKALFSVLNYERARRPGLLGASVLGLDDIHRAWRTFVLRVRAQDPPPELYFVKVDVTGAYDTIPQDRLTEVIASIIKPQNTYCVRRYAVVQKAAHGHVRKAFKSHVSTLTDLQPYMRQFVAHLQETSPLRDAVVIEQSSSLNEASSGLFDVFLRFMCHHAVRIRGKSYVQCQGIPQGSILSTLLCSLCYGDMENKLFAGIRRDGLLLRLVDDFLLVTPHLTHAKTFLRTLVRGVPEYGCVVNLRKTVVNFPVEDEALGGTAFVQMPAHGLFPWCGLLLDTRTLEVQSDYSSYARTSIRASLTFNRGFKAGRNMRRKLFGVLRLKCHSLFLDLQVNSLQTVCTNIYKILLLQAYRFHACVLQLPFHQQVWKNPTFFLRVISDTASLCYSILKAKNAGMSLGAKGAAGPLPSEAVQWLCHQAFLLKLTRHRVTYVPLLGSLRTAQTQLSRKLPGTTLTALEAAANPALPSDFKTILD

EC50 [µM]	Structure (SMILES)
0.167	O=C(CCN1CCCC1)Nc1ccc2c(Nc3ccc(NC(=O)CN4CCCC4)cc3)c3ccc(NC(=O)CCN4CCCC4)cc3nc2c1
0.146	O=C(CCCCCN1CCCC1)Nc1ccc2c(Nc3ccc(NC(=O)CCN4CCCC4)cc3)c3ccc(NC(=O)CCCCCN4CCCC4)cc3nc2c1
1.93	CN(C)c1ccc(Nc2c3ccc(NC(=O)CCCCN4CCCC4)cc3nc3cc(NC(=O)CCCCN4CCCC4)ccc23)cc1
6.91	CN(C)c1ccc(Nc2c3ccc(NC(=O)CCCCCN4CCCC4)cc3nc3cc(NC(=O)CCCCCN4CCCC4)ccc23)cc1
0.099	CN(C)c1ccc(Nc2c3ccc(NC(=O)CCCN4CCCC4)cc3nc3cc(NC(=O)CCCN4CCCC4)ccc23)cc1
0.255	O=C(CCCCN1CCCC1)Nc1ccc2c(Nc3ccc(NC(=O)CCN4CCCC4)cc3)c3ccc(NC(=O)CCCCN4CCCC4)cc3nc2c1
5.2	O=C(CN1CCCC1)Nc1ccc2cc3ccc(NC(=O)CN4CCCC4)cc3nc2c1
> 20	O=C(CCN1CCCC1)Nc1ccc(Nc2c3ccccc3nc3ccccc23)cc1
0.067	O=C(CCN1CCCC1)Nc1ccc(Nc2c3ccc(NC(=O)CCN4CCCC4)cc3nc3cc(NC(=O)CCN4CCCC4)ccc23)cc1
0.117	O=C(CCCN1CCCC1)Nc1ccc(Nc2c3ccc(NC(=O)CCN4CCCC4)cc3nc3cc(NC(=O)CCN4CCCC4)ccc23)cc1
0.326	O=C(CCCN1CCCC1)Nc1ccc2c(Nc3ccc(NC(=O)CCN4CCCC4)cc3)c3ccc(NC(=O)CCCN4CCCC4)cc3nc2c1

Tested on: IMR-90
Assay: Cytotoxicity in human IMR90 cells by SRB assay
Type: functional, cell-based
Settings: not given

Structure (SMILES)	IC50 [µM]
O=C(CCN1CCCC1)Nc1ccc2c(Nc3ccc(NC(=O)CN4CCCC4)cc3)c3ccc(NC(=O)CCN4CCCC4)cc3nc2c1	> 25
O=C(CCCCCN1CCCC1)Nc1ccc2c(Nc3ccc(NC(=O)CCN4CCCC4)cc3)c3ccc(NC(=O)CCCCCN4CCCC4)cc3nc2c1	> 25
CN(C)c1ccc(Nc2c3ccc(NC(=O)CCCCN4CCCC4)cc3nc3cc(NC(=O)CCCCN4CCCC4)ccc23)cc1	> 25
CN(C)c1ccc(Nc2c3ccc(NC(=O)CCCCCN4CCCC4)cc3nc3cc(NC(=O)CCCCCN4CCCC4)ccc23)cc1	> 25
CN(C)c1ccc(Nc2c3ccc(NC(=O)CCCN4CCCC4)cc3nc3cc(NC(=O)CCCN4CCCC4)ccc23)cc1	> 25
O=C(CCCCN1CCCC1)Nc1ccc2c(Nc3ccc(NC(=O)CCN4CCCC4)cc3)c3ccc(NC(=O)CCCCN4CCCC4)cc3nc2c1	> 25
O=C(CCN1CCCC1)Nc1ccc(Nc2c3ccc(NC(=O)CCN4CCCC4)cc3nc3cc(NC(=O)CCN4CCCC4)ccc23)cc1	> 25
O=C(CCCN1CCCC1)Nc1ccc(Nc2c3ccc(NC(=O)CCN4CCCC4)cc3nc3cc(NC(=O)CCN4CCCC4)ccc23)cc1	> 25
O=C(CCCN1CCCC1)Nc1ccc2c(Nc3ccc(NC(=O)CCN4CCCC4)cc3)c3ccc(NC(=O)CCCN4CCCC4)cc3nc2c1	> 25
CN(C)c1ccc(Nc2c3ccc(NC(=O)CCN4CCCC4)cc3nc3cc(NC(=O)CCN4CCCC4)ccc23)cc1	> 25

Tested on: Nucleic Acid
Assay: Ratio of binding constant of compound binding to human quadruplex DNA over that of duplex DNA
Type: nucleic-acid assay
Settings: not given
Method in brief: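 Streptavidin-chip SPR (BIAcore 2000/3000) with biotinylated quadruplex or -AATT- duplex DNA loaded at 25 nM. Run in HEPES buffer pH 7.4 (0.20 M KCl, 3 mM EDTA, P20) at 25 °C. Steady-state RU from sensorgram plateaus, flow 10–30 µL/min, plotted against free compound concentration to fit binding constants. Value is the ratio of quadruplex to duplex constants.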

Ratio	Structure (SMILES)
10.9	O=C(CCN1CCCC1)Nc1ccc2c(Nc3ccc(NC(=O)CN4CCCC4)cc3)c3ccc(NC(=O)CCN4CCCC4)cc3nc2c1
72	O=C(CCCCCN1CCCC1)Nc1ccc2c(Nc3ccc(NC(=O)CCN4CCCC4)cc3)c3ccc(NC(=O)CCCCCN4CCCC4)cc3nc2c1
4.5	CN(C)c1ccc(Nc2c3ccc(NC(=O)CCCCN4CCCC4)cc3nc3cc(NC(=O)CCCCN4CCCC4)ccc23)cc1
5.8	CN(C)c1ccc(Nc2c3ccc(NC(=O)CCCCCN4CCCC4)cc3nc3cc(NC(=O)CCCCCN4CCCC4)ccc23)cc1
48	CN(C)c1ccc(Nc2c3ccc(NC(=O)CCCN4CCCC4)cc3nc3cc(NC(=O)CCCN4CCCC4)ccc23)cc1
1.6	O=C(CCCCN1CCCC1)Nc1ccc2c(Nc3ccc(NC(=O)CCN4CCCC4)cc3)c3ccc(NC(=O)CCCCN4CCCC4)cc3nc2c1
1.2	O=C(CN1CCCC1)Nc1ccc2cc3ccc(NC(=O)CN4CCCC4)cc3nc2c1
29	O=C(CCN1CCCC1)Nc1ccc(Nc2c3ccc(NC(=O)CCN4CCCC4)cc3nc3cc(NC(=O)CCN4CCCC4)ccc23)cc1
12.8	O=C(CCCN1CCCC1)Nc1ccc(Nc2c3ccc(NC(=O)CCN4CCCC4)cc3nc3cc(NC(=O)CCN4CCCC4)ccc23)cc1
0.6	O=C(CCCN1CCCC1)Nc1ccc2c(Nc3ccc(NC(=O)CCN4CCCC4)cc3)c3ccc(NC(=O)CCCN4CCCC4)cc3nc2c1
31	CN(C)c1ccc(Nc2c3ccc(NC(=O)CCN4CCCC4)cc3nc3cc(NC(=O)CCN4CCCC4)ccc23)cc1

Tested on: MCF7
Assay: Cytotoxicity in human MCF7 cells by SRB assay
Type: functional, cell-based
Settings: not given

Structure (SMILES)	IC50 [µM]
O=C(CCN1CCCC1)Nc1ccc2c(Nc3ccc(NC(=O)CN4CCCC4)cc3)c3ccc(NC(=O)CCN4CCCC4)cc3nc2c1	> 25
O=C(CCCCCN1CCCC1)Nc1ccc2c(Nc3ccc(NC(=O)CCN4CCCC4)cc3)c3ccc(NC(=O)CCCCCN4CCCC4)cc3nc2c1	> 25
CN(C)c1ccc(Nc2c3ccc(NC(=O)CCCCN4CCCC4)cc3nc3cc(NC(=O)CCCCN4CCCC4)ccc23)cc1	> 25
CN(C)c1ccc(Nc2c3ccc(NC(=O)CCCCCN4CCCC4)cc3nc3cc(NC(=O)CCCCCN4CCCC4)ccc23)cc1	> 25
CN(C)c1ccc(Nc2c3ccc(NC(=O)CCCN4CCCC4)cc3nc3cc(NC(=O)CCCN4CCCC4)ccc23)cc1	8.75
O=C(CCCCN1CCCC1)Nc1ccc2c(Nc3ccc(NC(=O)CCN4CCCC4)cc3)c3ccc(NC(=O)CCCCN4CCCC4)cc3nc2c1	> 25
O=C(CCN1CCCC1)Nc1ccc(Nc2c3ccc(NC(=O)CCN4CCCC4)cc3nc3cc(NC(=O)CCN4CCCC4)ccc23)cc1	> 25
O=C(CCCN1CCCC1)Nc1ccc(Nc2c3ccc(NC(=O)CCN4CCCC4)cc3nc3cc(NC(=O)CCN4CCCC4)ccc23)cc1	> 25
O=C(CCCN1CCCC1)Nc1ccc2c(Nc3ccc(NC(=O)CCN4CCCC4)cc3)c3ccc(NC(=O)CCCN4CCCC4)cc3nc2c1	> 25

Target: DNA polymerase I, thermostable (Thermus aquaticus) (UniProt P19821)
Assay: Inhibition of TAQ polymerase activity at 2 uM
Settings: not given
Method in brief: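 PCR with TS forward primer, NT reverse primer (0.5 µM), TSNT template (200 pM), 1 mM MgCl₂, 20 µM dNTPs and 1.25 U Taq, plus compound. Run: 92 °C 2 min, then 33 cycles of 92/52/72 °C. 36 bp product resolved on 10% polyacrylamide gel, stained with SYBR Green I.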

Sequence of DNA polymerase I, thermostable (Thermus aquaticus) (P19821 whole entry): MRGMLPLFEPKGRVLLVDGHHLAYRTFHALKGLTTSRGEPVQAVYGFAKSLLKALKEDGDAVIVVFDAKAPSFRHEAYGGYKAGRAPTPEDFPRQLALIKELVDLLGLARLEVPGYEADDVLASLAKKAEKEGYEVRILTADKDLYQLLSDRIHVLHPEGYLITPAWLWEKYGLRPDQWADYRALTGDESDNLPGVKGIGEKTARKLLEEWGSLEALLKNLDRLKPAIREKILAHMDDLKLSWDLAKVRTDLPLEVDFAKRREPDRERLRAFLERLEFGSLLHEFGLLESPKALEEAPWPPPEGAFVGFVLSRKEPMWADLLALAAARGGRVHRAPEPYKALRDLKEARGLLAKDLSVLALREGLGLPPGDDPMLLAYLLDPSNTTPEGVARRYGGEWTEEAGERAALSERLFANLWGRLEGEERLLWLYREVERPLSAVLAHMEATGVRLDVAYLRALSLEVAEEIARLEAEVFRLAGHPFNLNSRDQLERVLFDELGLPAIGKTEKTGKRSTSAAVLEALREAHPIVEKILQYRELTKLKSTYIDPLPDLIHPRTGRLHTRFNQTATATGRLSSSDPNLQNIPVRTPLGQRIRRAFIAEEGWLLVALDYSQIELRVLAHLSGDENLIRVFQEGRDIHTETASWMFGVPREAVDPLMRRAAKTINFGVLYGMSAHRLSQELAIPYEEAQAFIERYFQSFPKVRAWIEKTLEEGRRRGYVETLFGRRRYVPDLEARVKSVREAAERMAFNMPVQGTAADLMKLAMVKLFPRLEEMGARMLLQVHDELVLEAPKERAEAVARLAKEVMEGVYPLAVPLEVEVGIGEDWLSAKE

inhibition [%]	Structure (SMILES)
< 25	CN(C)c1ccc(Nc2c3ccc(NC(=O)CCCCN4CCCC4)cc3nc3cc(NC(=O)CCCCN4CCCC4)ccc23)cc1
< 25	CN(C)c1ccc(Nc2c3ccc(NC(=O)CCCCCN4CCCC4)cc3nc3cc(NC(=O)CCCCCN4CCCC4)ccc23)cc1
< 25	CN(C)c1ccc(Nc2c3ccc(NC(=O)CCCN4CCCC4)cc3nc3cc(NC(=O)CCCN4CCCC4)ccc23)cc1
< 25	CN(C)c1ccc(Nc2c3ccc(NC(=O)CCN4CCCC4)cc3nc3cc(NC(=O)CCN4CCCC4)ccc23)cc1

Tested on: MCF7
Assay: Increase in senescence in MCF7 cells by staining with SA-beta-Gal at 1 uM
Type: functional, cell-based
Settings: Homo sapiens
Method in brief: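 MCF7 cells in DMEM, counted and reseeded on day 1, treated that day and re-dosed on day 4 each week, over 4 weeks. Weekly, 1 × 10⁵ cells seeded with compound for about 24 h, then fixed and stained with X-gal solution (citrate/phosphate pH 6.0, ferro/ferricyanide) overnight at 37 °C. Blue cells counted by light microscopy as percentage of total versus vehicle control.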

Structure (SMILES)	Activity
CN(C)c1ccc(Nc2c3ccc(NC(=O)CCCN4CCCC4)cc3nc3cc(NC(=O)CCCN4CCCC4)ccc23)cc1	Active

Reference: ChEMBL document CHEMBL1147736, “Trisubstituted acridines as G-quadruplex telomere targeting agents. Effects of extensions of the 3,6- and 9-side chains on quadruplex binding, telomerase activity, and cell proliferation” (J Med Chem, 2006)
